Assay results as given in ChEMBL document CHEMBL1135762, “Chiral N,N-disubstituted trifluoro-3-amino-2-propanols are potent inhibitors of cholesteryl ester transfer protein” (J Med Chem, 2002).

Key:
[1] = target: T1, Cholesteryl ester transfer protein (Homo sapiens, UniProt P11597); assay: Concentration required for 50% inhibition of cholesteryl ester transfer protein in presence of buffer.
T1 sequence (P11597 whole entry): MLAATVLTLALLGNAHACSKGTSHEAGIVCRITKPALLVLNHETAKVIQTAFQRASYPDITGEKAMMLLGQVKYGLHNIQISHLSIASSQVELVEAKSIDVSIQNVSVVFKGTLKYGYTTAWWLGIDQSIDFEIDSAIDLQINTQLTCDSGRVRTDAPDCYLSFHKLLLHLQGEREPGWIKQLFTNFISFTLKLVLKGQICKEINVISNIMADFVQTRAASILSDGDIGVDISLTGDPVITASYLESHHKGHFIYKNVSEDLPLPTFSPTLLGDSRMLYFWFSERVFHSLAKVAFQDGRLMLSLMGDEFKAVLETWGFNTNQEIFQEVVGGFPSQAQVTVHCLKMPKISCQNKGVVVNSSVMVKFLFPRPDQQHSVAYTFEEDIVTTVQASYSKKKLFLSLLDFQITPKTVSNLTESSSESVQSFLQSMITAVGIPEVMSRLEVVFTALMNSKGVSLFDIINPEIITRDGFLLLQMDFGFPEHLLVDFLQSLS

[2] = target: T2, Cholesteryl ester transfer protein (Homo sapiens) (UniProt P11597); conditions: Cricetulus griseus; 30 mg/kg
T2 sequence (whole entry): T1 sequence (P11597 whole entry)

[3] = test system: Mus musculus; assay: Oral dosing of qd for 5 days at 30 mg/kg had percent increase of HDLc in hCEPT transgenic mice; format: functional
Procedure, shortened: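 C57bl mice transgenic for human CETP (plasma hCETP 2–20 µg/mL), fed cholesterol- and fat-supplemented chow for at least 2 weeks. Dosed orally at 30 mg/kg once daily for 5 days. Serum then analysed by size exclusion chromatography on two Superose 6 columns for relative VLDLc, LDLc and HDLc.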

[4] = Bioavailability in mice was reported; format: ADME, organism-based; conditions: mouse, in vivo
[5] = test system: Mus musculus; assay: Inhibition of CETP-mediated transfer ex vivo after 30 min in hCEPT transgenic mice by a single dose at 30 mg/kg; format: functional; conditions: 0.5 h
Procedure, shortened: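 C57Bl/6 mice homozygous for the human CETP gene, fed high-fat chow for at least 2 weeks. Single 30 mg/kg iv bolus in 10% ethanol/90% PEG; controls got vehicle. 0.05 mL [³H]CE-HDL (human HDL) was given into the tail vein. After 30 min, EDTA blood was taken and plasma obtained at 4 °C. Gel filtration gave the [³H]CE proportion in VLDL, LDL and HDL, compared with controls.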

[6] = target: T2, Cholesteryl ester transfer protein (Homo sapiens); conditions: Cricetulus griseus; 33 mg/kg
[7] = target: T1, Cholesteryl ester transfer protein; assay: Inhibition of cholesteryl ester transfer protein in presence of human serum
Procedure, shortened: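 CETP-mediated transfer of [³H]CE from HDL donor particles, measured with human serum supplying LDL, VLDL and human CETP.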

| Structure (SMILES) | IC50 [1] | also measured |
| --- | --- | --- |
| OC(CN(Cc1cccc(Oc2cccc(C(F)(F)F)c2)c1)c1cccc(F)c1)C(F)(F)F (stereo not given) | > 100 µM | – |
| OC(CN(Cc1cccc(C(F)(F)F)c1)c1cccc(F)c1)C(F)(F)F (stereo not given) | 37 µM | – |
| OC(CN(Cc1cccc(OC(F)(F)C(F)F)c1)c1cccc(Oc2ccccc2)c1)C(F)(F)F (stereo not given) | – | inhibition [2]: 30%; Increase [3]: 20%; bioavailability [4]: < 10%; inhibition in vivo at 30 mg/kg [5]: 50% |
| Cc1ccc(CN(CC(O)C(F)(F)F)c2cccc(F)c2)cc1 (stereo not given) | 65 µM | – |
| OC(CN(Cc1cccc(OC(F)(F)F)c1)c1cccc(Oc2ccccc2)c1)c1ccccc1 (stereo not given) | > 50 µM | – |
| Cc1ccccc1N(Cc1cccc(C(F)(F)F)c1)CC(O)C(F)(F)F (stereo not given) | > 100 µM | – |
| OC(CN(Cc1cccc(C2CCCC2)c1)c1cccc(Oc2ccccc2)c1)C(F)(F)F (stereo not given) | 0.3 µM | – |
| O[C@H](CN(Cc1cccc(OC(F)(F)C(F)F)c1)c1cccc(Oc2ccccc2)c1)C(F)(F)F | – | inhibition [6]: 30% |
| CC(C)(O)c1cccc(CN(CC(O)C(F)(F)F)c2cccc(Oc3ccccc3)c2)c1 (stereo not given) | 7.8 µM | – |
| C=CC(O)CN(Cc1cccc(OC(F)(F)F)c1)c1cccc(Oc2ccccc2)c1 (stereo not given) | > 50 µM | – |
| OC(COc1cccc(CN(CC(O)C(F)(F)F)c2cccc(Oc3ccccc3)c2)c1)C(F)(F)F (stereo not given) | 1.3 µM | IC50 [7]: 62 µM |
| COc1cccc(CN(CC(O)C(F)(F)F)c2cccc(Oc3ccccc3)c2)c1 (stereo not given) | 15 µM | IC50 [7]: > 200 µM |
| CC(C)(C)Oc1cccc(CN(CC(O)C(F)(F)F)c2cccc(Oc3ccccc3)c2)c1 (stereo not given) | 0.66 µM | IC50 [7]: 29 µM |

Continued, in another order:

| IC50 [1] | Structure (SMILES) | also measured |
| --- | --- | --- |
| > 50 µM | OC(Cc1ccccc1)CN(Cc1cccc(OC(F)(F)F)c1)c1cccc(Oc2ccccc2)c1 (stereo not given) | – |
| 16 µM | COC(=O)c1cccc(CN(CC(O)C(F)(F)F)c2cccc(Oc3ccccc3)c2)c1 (stereo not given) | – |
| 12 µM | OC(CN(Cc1cccc(C(F)(F)F)c1)c1cccc(Cl)c1)C(F)(F)F (stereo not given) | – |
| > 100 µM | Cc1ccccc1CN(CC(O)C(F)(F)F)c1cccc(F)c1 (stereo not given) | – |
| 4.5 µM | OC(CN(Cc1cccc(OC(F)(F)C(F)F)c1)c1cccc(F)c1)C(F)(F)F (stereo not given) | – |
| > 100 µM | Cc1ccc(N(Cc2cccc(C(F)(F)F)c2)CC(O)C(F)(F)F)cc1 (stereo not given) | – |
